Assays:
Mus musculus [1] = test: Mean biodistribution and elimination data in liver was reported 4 hr after administering compound intravenously in tumor-bearing female BALB-C mice.; format: ADME, organism-based; conditions: in vivo, iv
Outline: (§1)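 Female Balb-C mice bearing Line-1 spontaneous lung carcinoma were used 1 week after inoculation of 10⁶ cells. The iodine-125-labeled compound was given in normal saline, filter-sterilized, by lateral tail vein injection under ether anesthesia. At set times the mice were killed and the organs excised, rinsed, blotted and weighed. Activity was gamma-counted and reported as percent injected dose/gram tissue; thyroid was reported as percent injected dose/tissue.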

CCRF-CEM [2] = test: In vitro inhibition leukemia CCRF-CEM cell line growth; format: functional, Homo sapiens
Outline: (§2)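 NCI 60-cell-line human tumor screen. Cells were grown 24 h after plating, then exposed 48 h to compound at 10⁻⁴, 10⁻⁵, 10⁻⁶, 10⁻⁷ and 10⁻⁸ M. Growth effect (percent inhibition or kill) was read spectrophotometrically by sulforhodamine B protein staining.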

Mus musculus [3] = test: Mean biodistribution and elimination data in thyroid was reported 1 hr after administering compound intravenously in tumor-bearing female BALB-C mice.; format: ADME, organism-based, Thyroid gland; conditions: in vivo, iv; outline: as §1
HOP-18 [4] = test: In vitro inhibition lung HOP-18 cell line; format: functional, Homo sapiens; outline: as §2
Mus musculus [5] = test: Mean biodistribution and elimination data in tumoe was reported 24 h after administering compound intravenously in tumor-bearing female BALB-C mice.; format: ADME, organism-based; conditions: in vivo, iv; outline: as §1
CCRF-CEM [6] = test: In vitro inhibition leukemia CCRF-CEM cell line; format: functional, Homo sapiens; outline: as §2
Mus musculus [7] = test: Mean biodistribution and elimination data in thyroid was reported 4 hr after administering compound intravenously in tumor-bearing female BALB-C mice.; format: ADME, organism-based, Thyroid gland; conditions: in vivo, iv; outline: as §1
Mus musculus [8] = test: Mean biodistribution and elimination data in blood was reported 4 hr after administering compound intravenously in tumor-bearing female BALB-C mice.; format: ADME, organism-based; conditions: in vivo, iv; outline: as §1
Mus musculus [9] = test: Mean biodistribution and elimination data in kidney was reported 1 hr after administering compound intravenously in tumor-bearing female BALB-C mice.; format: ADME, organism-based; conditions: in vivo, iv; outline: as §1
Mus musculus [10] = test: Mean biodistribution and elimination data in thyroid was reported 24 hr after administering compound intravenously in tumor-bearing female BALB-C mice.; format: ADME, organism-based, Thyroid gland; conditions: in vivo, iv; outline: as §1
Mus musculus [11] = test: Mean biodistribution and elimination data in tumor was reported 4 hr after administering compound intravenously in tumor-bearing female BALB-C mice.; format: ADME, organism-based; conditions: in vivo, iv; outline: as §1
SNB-75 [12] = test: In vitro inhibition CNS SNB-75 cell line; format: functional, Homo sapiens; outline: as §2
Mus musculus [13] = test: Mean biodistribution and elimination data in liver was reported 24 h after administering compound intravenously in tumor-bearing female BALB-C mice.; format: ADME, organism-based; conditions: in vivo, iv; outline: as §1
Mus musculus [14] = test: Mean biodistribution and elimination data in kidney was reported 4 hr after administering compound intravenously in tumor-bearing female BALB-C mice.; format: ADME, organism-based; conditions: in vivo, iv; outline: as §1
Mus musculus [15] = test: Mean biodistribution and elimination data in lung was reported 1 hr after administering compound intravenously in tumor-bearing female BALB-C mice.; format: ADME, organism-based; conditions: in vivo, iv; outline: as §1
Mus musculus [16] = test: Mean biodistribution and elimination data in tumor was reported 1 hr after administering compound intravenously in tumor-bearing female BALB-C mice.; format: ADME, organism-based; conditions: in vivo, iv; outline: as §1
Mus musculus [17] = test: Mean biodistribution and elimination data in urine was reported 24 h after administering compound intravenously in tumor-bearing female BALB-C mice.; format: ADME, organism-based; conditions: in vivo, iv
Outline: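 Tumor-bearing female Balb-C mice (Line-1 lung carcinoma) received the ¹²⁵I-labeled compound in normal saline by tail vein injection under ether anesthesia. Urine radioactivity was gamma-counted and expressed as percent injected dose per total sample. Urine was also analyzed by TLC (solvent E) using UV and radioscanning.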

Mus musculus [18] = test: Mean biodistribution and elimination data in liver was reported 1 hr after administering compound intravenously in tumor-bearing female BALB-C mice.; format: ADME, organism-based; conditions: in vivo, iv; outline: as §1
Mus musculus [19] = test: Mean biodistribution and elimination data in blood was reported 1 h after administering compound intravenously in tumor-bearing female BALB-C mice.; format: ADME, organism-based; conditions: in vivo, iv; outline: as §1
Mus musculus [20] = test: Mean biodistribution and elimination data in lung was reported 4 hr after administering compound intravenously in tumor-bearing female BALB-C mice.; format: ADME, organism-based; conditions: in vivo, iv; outline: as §1
Mus musculus [21] = test: Mean biodistribution and elimination data in kidney was reported 24 hr after administering compound intravenously in tumor-bearing female BALB-C mice.; format: ADME, organism-based; conditions: in vivo, iv; outline: as §1
SNB-75 [22] = test: In vitro inhibition CNS SNB-75 cell line growth; format: functional, Homo sapiens; outline: as §2
Mus musculus [23] = test: Mean biodistribution and elimination data in blood was reported 24 hr after administering compound intravenously in tumor-bearing female BALB-C mice.; format: ADME, organism-based; conditions: in vivo, iv; outline: as §1
HOP-18 [24] = test: In vitro inhibition lung HOP-18 cell line growth; format: functional, Homo sapiens; outline: as §2
Mus musculus [25] = test: Mean biodistribution and elimination data in lung was reported 24 hr after administering compound intravenously in tumor-bearing female BALB-C mice.; format: ADME, organism-based; conditions: in vivo, iv; outline: as §1
NCI-H522 [26] = test: In vitro inhibition lung […] cell line; format: functional, Homo sapiens; outline: as §2
UO-31 [27] = test: In vitro inhibition renal UO-31 cell line growth.; format: functional, Homo sapiens; outline: as §2
LXFL 529 [28] = test: In vitro inhibition lung LXFL529 cell line growth; format: functional, Homo sapiens; outline: as §2
NCI-H522 [29] = test: In vitro inhibition lung […] cell line growth; format: functional, Homo sapiens; outline: as §2
UO-31 [30] = test: In vitro inhibition renal UO-31 cell line; format: functional, Homo sapiens; outline: as §2
LXFL 529 [31] = test: In vitro inhibition lung LXFL529 cell line; format: functional, Homo sapiens; outline: as §2
DMS-114 = test: In vitro inhibition of lung DMS 114 cell line; format: functional, Homo sapiens; outline: as §2
SR = test: In vitro inhibition of leukemia SR cell line; format: functional, Homo sapiens; outline: as §2
K562 [32] = test: In vitro inhibition of leukemia K-562 cell line; format: functional, Homo sapiens; outline: as §2
LOX IMVI = test: In vitro inhibition of melanoma […] cell line; format: functional, Homo sapiens; outline: as §2
MOLT-4 = test: In vitro inhibition of Leukemia Molt-4 cell line; format: functional, Homo sapiens; outline: as §2
K562 [33] = test: In vitro inhibition of leukemia K-562 cell line.; format: functional, Homo sapiens; outline: as §2

Nc1ncnc2c1ncn2COC/C=C/I
ID/g (Mus musculus [1]): 1.34%
Inhibition (CCRF-CEM [2]): 52.6%
ID/thyroid (Mus musculus [3]): 1.29%
Cell growth (HOP-18 [4]): 21.2%
ID/g (Mus musculus [5]): 0.06%
Cell growth (CCRF-CEM [6]): 47.4%
ID/thyroid (Mus musculus [7]): 3.61%
ID/g (Mus musculus [8]): 1.33%
ID/g (Mus musculus [9]): 3.68%
ID/thyroid (Mus musculus [10]): 3.49%
ID/g (Mus musculus [11]): 0.6%
Cell growth (SNB-75 [12]): 25.2%
ID/g (Mus musculus [13]): 0.33%
ID/g (Mus musculus [14]): 1%
ID/g (Mus musculus [15]): 3.41%
ID/g (Mus musculus [16]): 1.5%
ID/animal (Mus musculus [17]): 94.36%
ID/g (Mus musculus [18]): 3.4%
ID/g (Mus musculus [19]): 3.15%
ID/g (Mus musculus [20]): 1.3%
ID/g (Mus musculus [21]): 0.2%
Inhibition (SNB-75 [22]): 74.8%
ID/g (Mus musculus [23]): 0.34%
Inhibition (HOP-18 [24]): 78.8%
ID/g (Mus musculus [25]): 0.35%

C#CCOCn1cnc2c(Sc3c([N+](=O)[O-])ncn3C)ncnc21
Cell growth (NCI-H522 [26]): 32%
Inhibition (CCRF-CEM [2]): 50%
Inhibition (UO-31 [27]): 52%
Cell growth (CCRF-CEM [6]): 50%
Inhibition (LXFL 529 [28]): 63%
Cell growth (SNB-75 [12]): -14%
Inhibition (NCI-H522 [29]): 68%
Cell growth (UO-31 [30]): 48%
Cell growth (LXFL 529 [31]): 37%

C#CCOCn1cnc2c(S)ncnc21
Cell growth (SNB-75 [12]): 0%
Inhibition (SNB-75 [22]): 100%

C#CCOCn1cnc2c(Cl)ncnc21
Cell growth (DMS-114): 21%
Inhibition (DMS-114): 79%
Cell growth (SR): 38.4%
Inhibition (SR): 61.6%
Inhibition (K562 [32]): 65.2%
Cell growth (LOX IMVI): 33.5%
Inhibition (LOX IMVI): 66.5%
Cell growth (MOLT-4): 40.7%
Inhibition (MOLT-4): 59.3%
Cell growth (K562 [33]): 34.8%
